Screens deposited in PubChem by several laboratories.
Mdm2 ligase inh: blocks human Mdm2 ubiquitin ligase activity; signal enhancement, % at 5 µM; Q00987; cell-based MDM2 ubiquitination luciferase reporter, 2 h; 0 = plate control, 100 = twice control, blank-subtracted; actives 0.11% (n = 210,000);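 active = signal enhancement of 30% or more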;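 note: luminescence tracks abundance of the self-degrading MDM2-luciferase fusion protein; higher signal means inhibition of MDM2 E3 ligase activity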
Target sequence (Q00987 whole entry, looked up, the tested form may be a part): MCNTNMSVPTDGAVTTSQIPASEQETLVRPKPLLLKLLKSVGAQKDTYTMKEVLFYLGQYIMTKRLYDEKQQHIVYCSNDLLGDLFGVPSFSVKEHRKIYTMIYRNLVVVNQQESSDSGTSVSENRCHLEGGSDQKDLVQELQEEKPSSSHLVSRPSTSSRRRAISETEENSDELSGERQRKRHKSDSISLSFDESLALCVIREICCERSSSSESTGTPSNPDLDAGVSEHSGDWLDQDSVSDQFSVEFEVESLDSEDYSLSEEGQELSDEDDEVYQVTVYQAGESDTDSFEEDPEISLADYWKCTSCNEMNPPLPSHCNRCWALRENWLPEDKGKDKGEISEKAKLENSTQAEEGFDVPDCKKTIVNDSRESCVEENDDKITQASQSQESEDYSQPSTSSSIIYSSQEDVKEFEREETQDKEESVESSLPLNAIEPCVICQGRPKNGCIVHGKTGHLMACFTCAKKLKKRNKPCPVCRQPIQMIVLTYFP
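System: stable MDM2–luciferase fusion reporter cells / Input: 2000 cells seeded into each well / Schedule: 4 h settle plus 2 h compound, 37 °C / Compound: single-point 5 µM / Buffer or medium: cells held in DMEM / Benchmarks: control and blank well means / Evaluation: percent signal gain over controls, blank-subtracted / Measured by: luciferase luminescence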
PKD1 kinase inh: PKD1 (human) kinase inhibition; Q15139; actives 0.056% (n = 200,000); PKD1 kinase fluorescence polarization assay; inhibition, % (no concentration beside the values); in the data active = inhibition above about 50%
ROMK primary: modulators of human ROMK potassium channel; P48048; Tet-inducible ROMK, thallium flux fluorescence; actives lie on both sides; B-score at 10 µM; actives 2% (n = 130,000);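 active = signal ratio slope over the read window, or its plate-corrected B-score, at least 3 SD from the plate mean, either direction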;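 note: B-score of the F/F0 ratio slope over 7 to 12 s after thallium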
p97 inhibitor: human p97 ATPase inhibition; P55072; recombinant p97 ATPase, Kinase-Glo ATP luminescence, 3 h; inhibition, % at 8 µM; actives 0.42% (n = 220,000); AID 1481; in the data active = inhibition above about 15%
Redox H2O2 prof: compounds producing H2O2 with reducing agent – biochemical, NIH compound library profiling, artefact control for MLSCN library redox annotation, primary screen. actives 0.03% (n = 200,000). activation, % at 10 µM. DTT-dependent redox cycling H2O2, phenol red/HRP absorbance; 100% = 100 µM peroxide control, 0% = buffer;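 active = activation of at least 50% relative to the plate's high and low controls in the primary single-dose screen; inactive = activation below 50%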;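 note: compound incubated with DTT at 0.8 mM final as the reducing agent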
Cl transport mod: KCC2 (human) Cl- transport modulation; B-score of Tl+ flux slope (higher = more flux/activation; lower = inhibition) at 10 µM; Q9H2X9; actives 2.2% (n = 190,000); KCC2 cells, thallium flux FluoZin-2 fluorescence;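 active = thallium flux slope and its plate-corrected score both differing from the plate sample mean at a set confidence after two filtering rounds, in either direction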;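 note: slope of fluorescence scaled to starting intensity during 10 to 20 s after thallium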
KCC2 sec1: confirmation of human KCC2 transport modulators. shares compounds with Cl transport mod. HEK293-KCC2, thallium flux, FluoZin2 fluorescence; hits give high values. normalised thallium flux (F/F0 slope) at 10 µM. actives 15% (n = 3,700). AID 1713;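 active = thallium flux slope above the same plate's solvent-only control mean plus 3 SD; inconclusive = the two replicate wells disagree; inactive = no significant difference from solvent-only control wells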
KCC2 bumet counter: thallium flux persisting under bumetanide in KCC2 cells, counter-screen secondary assay; shares compounds with Cl transport mod; HEK293-KCC2 + bumetanide/ouabain, thallium flux FluoZin2; hits give high values; normalized thallium flux at 10 µM; actives 49% (n = 3,700); AID 1714;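 active = thallium entry rate above the same plate's blocked-transporter control wells by more than 3 SD; inconclusive = the two repeat wells disagree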;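 note: raw slope of fluorescence over initial fluorescence between 10 and 20 s after thallium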
KCC2 sec2: confirmation of human KCC2 transport modulators | shares compounds with Cl transport mod | HEK293-KCC2, thallium flux FluoZin2 fluorescence; actives lie on both sides; F/F0 rise rate, 10–20 s post-thallium | normalized thallium flux at 10 µM | actives 23% (n = 3,700) | AID 1715;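 active = thallium flux slope more than 3 SD above or below the plate's solvent-only control mean, mostly below; inconclusive = the two repeat wells disagreed; inactive = no significant shift from solvent-only controls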
HEK counter1: counter-screen for KCC2 modulators: effect in parental HEK293 cells; thallium flux FluoZin2, ouabain; baseline-ratio fluorescence slope, 10–20 s after thallium; AID 1716; actives 46% (n = 3,700); thallium flux rate (normalised fluorescence) at 10 µM; shares compounds with Cl transport mod;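 active = thallium flux rate significantly above the same plate's solvent-only control wells, beyond their mean plus 3 SD; inconclusive = the two replicate wells gave conflicting results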
KCC2 ouabain: modulates human KCC2 on retest with ouabain; actives 48% (n = 3,700); HEK293-KCC2, thallium flux FluoZin2 fluorescence; bidirectional: low = inhibitor, high = activator; shares compounds with Cl transport mod; raw Tl+ flux slope (below DMSO = inhibition, above = activation) at 10 µM;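 active = thallium flux slope beyond 3 SD from same-plate DMSO control mean in most replicates, usually higher, sometimes lower; inconclusive = repeat tests gave conflicting results; inactive = no significant difference from controls in most replicates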;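 note: slope of initial-normalized fluorescence between seconds 10 and 20 after thallium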
HEK counter2: counter-screen for KCC2 modulators: effect in parental HEK293 cells; shares compounds with Cl transport mod; thallium flux FluoZin-2 fluorescence slope; thallium flux slope at 10 µM; actives 33% (n = 3,700);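 active = thallium flux slope above the same plate's solvent-control mean plus 3 SD in both duplicate wells; inconclusive = duplicate wells that disagreed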;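 note: run without ouabain in cells lacking the KCC2 cotransporter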
Of the large screens only hits and unclear results are named; the others gave an inactive call (follow-up assays come after a bar, where shown). Compounds with a hit are over-represented: about 3.4% of the library has one in this group of screens.

O=C(NC(=S)Nc1ccccn1)c1cncc(Br)c1	Cl transport mod 6.2 (no result: Mdm2 ligase inh) | KCC2 sec1 inactive | KCC2 bumet counter 0.017 | KCC2 sec2 inactive | HEK counter1 0.015 | KCC2 ouabain inconclusive | HEK counter2 0.014
Cc1sc2nc(SCC(=O)OC(C)C)n(C)c(=O)c2c1C	none (no result: Cl transport mod) | KCC2 sec1 inactive | KCC2 bumet counter 0.014 | KCC2 sec2 inactive | HEK counter1 0.015 | KCC2 ouabain 0.026 | HEK counter2 0.018
Cc1cc(C)c(NC(=O)COC(=O)/C=C/c2cccc(C(F)(F)F)c2)c(C)c1	none
CCOC(=O)C1=C(CN2CCN(c3ccc(F)cc3)CC2)NC(=O)NC1c1cccs1 (centres undefined)	none (no result: ROMK primary)
CN(Cc1ccccc1)C(=O)COC(=O)c1cc(NS(=O)(=O)c2cccs2)ccc1O	Cl transport mod -3.5 | KCC2 sec1 inactive | KCC2 bumet counter inactive | KCC2 sec2 0.022 | HEK counter1 inactive | KCC2 ouabain inactive | HEK counter2 inactive
CC(C)N1C(=S)SC(C)(C)C1NO (centres undefined)	none (no result: ROMK primary)
CC1CCCCC1NC(=O)C1CCN(S(=O)(=O)N2CCC3(CC2)OCCO3)CC1 (centres undefined)	none (no result: ROMK primary, Cl transport mod)
Cc1ccc(S(=O)(=O)NCC2CCC(C(=O)NCc3ccc4c(c3)OCO4)CC2)cc1 (centres undefined)	none
O=C(COC(=O)c1cccs1)NC12CC3CC(CC(C3)C1)C2	none
CCOC(=O)c1ccc(Oc2nc(OC)nc(N(C)C)n2)cc1	none (no result: ROMK primary)
Cc1ccc2[nH]cc(C(=O)CN3CCN(C)CC3)c2c1	none (no result: ROMK primary)
CC(/C=C1\SC(=S)N(C(C(=O)O)C(C)C)C1=O)=C\c1ccccc1 (centres undefined)	Cl transport mod -3.3 | KCC2 sec1 inactive | KCC2 bumet counter inactive | KCC2 sec2 0.025 | HEK counter1 inactive | KCC2 ouabain inconclusive | HEK counter2 inactive
O=C(Nc1cccc(C(=O)O)c1)/C(=C\c1ccc2c(c1)OCO2)NC(=O)c1ccco1	none
O=C(NC(=S)Nc1ccc(N2CCOCC2)cc1)c1cncc(Br)c1	Cl transport mod 5.5 | KCC2 sec1 inactive | KCC2 bumet counter 0.019 | KCC2 sec2 inactive | HEK counter1 inconclusive | KCC2 ouabain 0.026 | HEK counter2 inactive
COCCNC(=S)NC(=O)c1ccc(C(C)(C)C)cc1	Cl transport mod 8.4 (no result: ROMK primary) | KCC2 sec1 inactive | KCC2 bumet counter 0.025 | KCC2 sec2 inactive | HEK counter1 inconclusive | KCC2 ouabain inactive | HEK counter2 inactive
CN(C)c1ccc(C(=O)Nc2ccc(CN3CCS(=O)(=O)CC3)cc2)cc1	none (no result: PKD1 kinase inh, Redox H2O2 prof)
CC(=O)c1c(C)cc(C)c(CSc2nnc(-c3ccco3)o2)c1C	Cl transport mod 6 (no result: ROMK primary) | KCC2 sec1 inactive | KCC2 bumet counter inactive | KCC2 sec2 inconclusive | HEK counter1 inconclusive | KCC2 ouabain inactive | HEK counter2 inactive
